Assay [1] concerns the target T1, Substance-K receptor (Homo sapiens, UniProt P21452).
T1 sequence (P21452 whole entry): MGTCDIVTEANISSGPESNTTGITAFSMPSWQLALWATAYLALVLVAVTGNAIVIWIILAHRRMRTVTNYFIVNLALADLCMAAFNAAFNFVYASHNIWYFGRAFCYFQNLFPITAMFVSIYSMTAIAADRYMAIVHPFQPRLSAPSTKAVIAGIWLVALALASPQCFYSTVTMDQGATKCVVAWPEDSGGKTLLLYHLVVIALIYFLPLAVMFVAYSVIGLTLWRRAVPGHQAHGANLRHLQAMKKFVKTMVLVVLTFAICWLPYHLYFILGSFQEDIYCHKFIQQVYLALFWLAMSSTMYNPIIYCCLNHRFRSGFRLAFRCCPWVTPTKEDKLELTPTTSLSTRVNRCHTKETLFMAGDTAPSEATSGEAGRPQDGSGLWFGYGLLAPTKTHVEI
Description: (§1) Compound was evaluated for Kd value against [3H]-SR- 48968 on the Tyr206Ala mutated human NK-2 receptor.

In assay [2] the target is T2, Substance-K receptor (Homo sapiens, UniProt P21452, F270A).
T2 sequence (P21452 whole entry): T1 sequence (P21452 whole entry)
Description: Compound was evaluated for Kd value against [3H]-SR- 48968 on the Phe270Ala mutated human NK-2 receptor.

Assay [3] deals with T1, Substance-K receptor. Nature of the assay: Compound was evaluated for Kd value against [125I]NKA on the Wild-type tachykinin receptor 2.
In assay [4] the target is T1, Substance-K receptor. Nature of the assay: Compound was evaluated for Kd value against [3H]-SR- 48968 on the Wild-type tachykinin receptor 2.
Assay [5] deals with T3, Substance-K receptor (Homo sapiens, UniProt P21452, Y206F).
T3 sequence (P21452 whole entry): T1 sequence (P21452 whole entry)
Nature of the assay: Compound was evaluated for Kd value against [3H]-SR- 48968 on the Tyr206Phe mutated human NK-2 receptor.

Assay [6] concerns the target T4, Substance-K receptor (Homo sapiens, UniProt P21452, Y266F).
T4 sequence (P21452 whole entry): T1 sequence (P21452 whole entry)
Description: Compound was evaluated for Kd value against [125I]NKA on the Tyr266Phe mutated human NK-2 receptor.

Assay [7] deals with T3, Substance-K receptor. Nature of the assay: Compound was evaluated for Kd value against [125I]-NKA on the Tyr206Phe mutated human NK-2 receptor.
Assay [8] addresses T4, Substance-K receptor. Description: Compound was evaluated for Kd value against [3H]-SR- 48968 on the Tyr266Phe mutated human NK-2 receptor.
Assay [9] deals with T5, Substance-K receptor (Homo sapiens, UniProt P21452, Y206A).
T5 sequence (P21452 whole entry): T1 sequence (P21452 whole entry)
Described as §1.

Assay [10] has as its target T3, Substance-K receptor. Nature of the assay: Compound was evaluated for Kd value against [125I]NKA on the Tyr206Phe mutated human NK-2 receptor. Summed up:
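Human NK-2 receptor carrying the point mutation, transfected into CHO cells. Radioligand binding with [125I]NKA.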

The structures appear in SMILES notation. Bridge positions count the residues as written; N and C are the ends. Square brackets hold non-standard residues; d marks the D form. Peptide text beside a SMILES is read from it. * marks the point of attachment. NH(β-GlcNAc) = CC(=O)N[C@@H]1[C@@H](O)[C@H](O)[C@@H](CO)O[C@H]1N*; Dap = NC[C@H](N)C(=O)O

For two compounds, Kd results are on record in BindingDB's records for doi:10.1021/jm0010217 (Menarini Ricerche, 2000).

As to `CC(=O)N[C@@H]1[C@@H](O)[C@H](O)[C@@H](CO)O[C@H]1NC(=O)C[C@@H]1NC(=O)[C@H](CC(C)C)NC(=O)[C@@H]2CNC(=O)C[C@H](NC1=O)C(=O)N[C@@H](Cc1c[nH]c3ccccc13)C(=O)N[C@@H](Cc1ccccc1)C(=O)N2` (cyclo(D(NH(β-GlcNAc))DWF[Dap]L); lactam 2-5), the Kd (as a rule, the free concentration of one partner at which half of the binding sites on the other are occupied at equilibrium, for simple one-to-one binding) on Substance-K receptor [1] was over 1000 nM; at Substance-K receptor [2] it was 291 nM; at Substance-K receptor [3] it was 2.1 nM; at Substance-K receptor [4], 4.4 nM; at Substance-K receptor [5] it was 1.9 nM; at Substance-K receptor [6] it was 26 nM. In addition, the Kd on Substance-K receptor [7] is 3.1 nM; on Substance-K receptor [8], 48 nM.

For `O=C1CCC(=O)N[C@@H](Cc2c[nH]c3ccccc23)C(=O)N[C@@H](Cc2ccccc2)C(=O)N[C@H](Cc2ccccc2)CN1` [MEN-11558], the Kd at Substance-K receptor [9] came to 1960 nM; on Substance-K receptor [2] it was 208 nM; at Substance-K receptor [3], 2.7 nM; on Substance-K receptor [4], 10 nM; on Substance-K receptor [5], 1.3 nM; on Substance-K receptor [10], 3.6 nM. For the same compound, the Kd was found to be 34 nM on Substance-K receptor [6] and 48 nM at Substance-K receptor [8].
